Source: PubChem BioAssay (several laboratories)
NF-kB expr up: activators of NF-kB expression in neurons, primary screen, cell-based, HTS; hit rate 1.6% among 190,000; human neuronal cells, NF-kB reporter expression; stronger effect = higher value; fold change at 12.5 µM; AID 1239, 2008; in the data active = fold change above about 3.3
FLuc stim CS: FLuc activators, initial screening, artefact control for FLuc-dependent activation tests, biochemical, ATPlite luminescence | Luciferin 4-monooxygenase (Photinus pyralis), P08659 | ATPlite luciferase biochemical, 10 min; 0 = ATP-free wells, 1 = DMSO control | activation factor at 10 µM | 200,000 tested, under 10 active | AID 1027, 2008;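 active = luciferase activation factor, scaled between plate controls, of at least 2 with compound at 10 µM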
Target sequence (P08659 whole entry, looked up): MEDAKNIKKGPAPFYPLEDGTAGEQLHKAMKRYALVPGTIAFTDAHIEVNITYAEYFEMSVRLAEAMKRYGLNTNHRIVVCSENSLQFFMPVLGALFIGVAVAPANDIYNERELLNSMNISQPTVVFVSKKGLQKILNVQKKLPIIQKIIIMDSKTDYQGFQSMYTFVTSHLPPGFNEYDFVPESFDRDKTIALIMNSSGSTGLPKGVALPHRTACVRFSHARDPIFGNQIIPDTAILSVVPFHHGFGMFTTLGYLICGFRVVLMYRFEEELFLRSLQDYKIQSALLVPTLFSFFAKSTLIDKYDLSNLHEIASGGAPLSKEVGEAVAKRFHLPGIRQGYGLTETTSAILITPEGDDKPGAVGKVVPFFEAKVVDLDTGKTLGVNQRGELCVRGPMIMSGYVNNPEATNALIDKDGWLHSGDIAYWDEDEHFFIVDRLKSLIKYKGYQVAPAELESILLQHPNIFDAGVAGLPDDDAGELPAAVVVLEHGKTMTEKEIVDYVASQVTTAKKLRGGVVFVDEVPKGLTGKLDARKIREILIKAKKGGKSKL
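System: luciferase plus luciferin reagent, cell-free; medium: PBS as buffer for the ATP substrate; dosing: test compounds dosed from 2 mM stocks in 100% DMSO; timing: 10 min post-reagent at room temperature; measured by: luminescence measurement of luciferase light output; evaluation: luciferase activation, seen as luminescence increase over controls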
STAT1 activator: STAT1 signaling activators, primary screen, cell-based, HTS, luciferase reporter; NIH 3T3 STAT1-luciferase reporter, IFN-gamma, luminescence; 100% = IFN-gamma alone, no compound; activation (% of control), % at 5.5 µM; hit rate 2.6% among 200,000; AID 932, 2007;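 active = activation above the screen-wide mean activation plus 3 SD, cut at about 130% in these data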;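 note: raw ratio to IFN-gamma control signal so 100% means no change and 0% no light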
APP 5'UTR act: activators of APP 5'UTR luciferase reporter, primary screen, SH-SY5Y cells; SH-SY5Y APP 5'UTR luciferase reporter, luminescence; zero percent = DMSO vehicle wells; activation, % at 2 µM; hit rate 1% among 190,000; AID 1276, 2008;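 active = activation above a set limit, based on mean plus 3 SD of controls, cut at about 140% in these data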
APP 5UTR inh: inhibitors of APP translation via 5'UTR reporter, primary screen, APP 5'UTR luciferase, SH-SY5Y cells. SH-SY5Y APP 5'UTR-luciferase reporter, luminescence. inhibition, % at 2 µM. hit rate 0.82% among 190,000;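 active = inhibition above a set limit, derived from the sample mean plus 3 SD, cut at about 45% in these data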
FLuc inhib CS: firefly luciferase enzyme inhibitors, primary screen, artefact control for luciferase-based inhibitor screens, biochemical, luminescence, ATPLite; inhibition, % at 10 µM; AID 1006, 2008; hit rate 1.5% among 200,000; Luciferin 4-monooxygenase (Photinus pyralis), P08659; 10 min;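 active = inhibition above about 50% when tested at 10 µM, limit read from the data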
An asterisk follows results filed as active; . = no result given. Sampled rows, rich in hits. Any-hit rate of the full collection: about 4.8%.

SMILES	NF-kB expr up	FLuc stim CS	STAT1 activator	APP 5'UTR act	APP 5UTR inh	FLuc inhib CS
FC(F)(F)c1cccc(NC(=S)NCC2COc3ccccc3O2)c1 (configuration not stated)	0.9	1	101.8	-20.2	20.2	-4.4
CCN(CC)S(=O)(=O)c1ccc(OC)c(NC(=O)c2cc(C)on2)c1	1	1	100.8	-8.4	8.4	-0.5
O=C(NC1=NCCS1)c1ccc(OCC2CCCO2)cc1 (configuration not stated)	2.39	0.5	119.5	85.3	-85.3	46.8
Cc1ccc(NC(=O)CSc2nnc(-c3ccco3)c(-c3ccco3)n2)cc1	1.47	0.9	103.2	-31.3	31.3	9.4
O=C(/C=C/c1ccc([N+](=O)[O-])cc1)Nc1ncc([N+](=O)[O-])s1	1.35	0.4	146.6*	221.3*	-221.3	60.9*
Cc1nc2cc(C(=O)O)ccc2s1	2.15	1.1	142.7*	49.9	-49.9	-6.5
COc1ccc(C(=O)Nn2cnc3ccccc3c2=O)c(OC)c1	1.85	0.9	141.1*	26.2	-26.2	8.4
S=C(NNc1ccc2ccccc2c1)NC1CCCCC1	0.94	0.9	89.8	13.0	-13.0	12.8
O=[N+]([O-])c1nn(-c2ccccc2)[n+]([O-])c1N1CCN(c2ccccc2F)CC1	1.14	1	99.2	7.3	-7.3	-2.8
C/C(N)=C(/C#N)C(=O)CSc1nnc(-c2ccccc2Br)o1	5.46*	1	137.5*	198.2*	-198.2	-0.2
CCN(CC)c1ccc2cc(C(=O)Nc3cccnc3N3CCOCC3)c(=O)oc2c1	.	1.1	.	.	.	-7.0
COc1ccc(-c2[nH]c(-c3ccc(SC)cc3)nc2SCC(=O)Nc2nccs2)cc1	0.81	1.1	101.3	15.4	-15.4	-8.2
Cc1nc2ccccc2c(=O)n1N(c1ccccc1)c1ccccc1	1.04	1.1	100.4	-11.0	11.0	-7.8
CCOc1ccc(OCc2cccc(C(=O)O)c2)cc1	12.2*	0.1	.	.	.	92.8*
Cc1ccccc1C(=O)NC(CC(C)C)C(=O)OCc1cc(=O)n2cc(Br)ccc2n1 (configuration not stated)	3.53*	1	137.7*	73.6	-73.6	1.7
C/C(=N\NC(=O)COc1ccccc1-c1ccccc1)c1cccnc1	0.61	1	93.0	-16.1	16.1	0.4
COc1ccc2nc(SCC(=O)/C(C#N)=C(\C)N)[nH]c2c1	4.08*	0.7	141.1*	120.8	-120.8	25.8
Cc1ccc(-n2ncc3c2ncn2c(C)nnc32)cc1C	3.37*	0.9	135.9*	24.8	-24.8	14.0
CC(=O)N1N=C(c2ccc(C)cc2)OC1c1ccc(C)cc1 (configuration not stated)	1.77	1	122.2	28.8	-28.8	-4.1
CCOc1ccc(/C=N/O)cc1	1.18	1	103.9	-13.5	13.5	0.5
CC(=O)c1c(C)[nH]c(C(=O)OCc2ccccc2)c1C	2.17	1	141.6*	50.2	-50.2	3.2
COc1cc(/C=N/NC(=O)c2cc(-c3c(C)nn(-c4ccccc4)c3C)n[nH]2)ccc1O	0.73	0.9	209.2*	-6.0	6.0	13.0
O=c1c2c(nc3c(-c4cccc(Br)c4)c[nH]n13)CCCC2	0.98	1.1	101.1	13.0	-13.0	-8.4
CCCCn1c(N)c(N(CC)C(=O)CSc2nnnn2-c2cc(C)ccc2C)c(=O)[nH]c1=O	0.95	1	100.9	-4.3	4.3	1.2
CCOC(=O)C1(Cc2ccccc2C(F)(F)F)CCN(C2CCN(C(C)=O)CC2)CC1	1.01	1.1	100.0	6.5	-6.5	-8.6
SMILES	NF-kB expr up	FLuc stim CS	STAT1 activator	APP 5'UTR act	APP 5UTR inh	FLuc inhib CS
CCN(CC)c1ccc(/C=N/NC(=O)c2c[nH]c3ccccc23)cc1	1.18	0.9	119.8	16.6	-16.6	12.6
O=C1c2cnc3nc(SCc4ccc(Cl)cc4)nn3c2CC2c3ccccc3CCN12 (configuration not stated)	0.45	1.1	100.9	2.4	-2.4	-11.3
O=C(Nc1cccc(C(F)(F)F)c1)C(=O)N1CCCCC1	1.92	1	123.5	17.5	-17.5	-2.1
CSc1ccc(/C=N/Nc2nc(C)cc(=O)[nH]2)cc1	1.5	0.3	109.7	4.8	-4.8	68.3*
Cc1ccc(NC(=O)Nc2ccc3c(c2)nc(C)n3C)cc1	6.52*	0.3	132.5*	129.6	-129.6	74.2*
Cc1ccc(-c2nnc(CSc3nc(C(C)C)nc4sc(C)c(C)c34)o2)cc1	1.14	1	102.4	2.2	-2.3	0.6
CCCNC(=O)c1nnsc1S(=O)c1ccc(Cl)cc1 (configuration not stated)	0.13	1.1	77.8	-94.5	94.5*	-5.0
O=C(Sc1cccc2cccnc12)c1ccc(F)cc1	0.15	1	173.2*	-71.2	71.3*	-3.6
CCN(CC)S(=O)(=O)c1ccc(OC)c(NC(=S)Nc2cccc(C)c2C)c1	1.03	1.1	99.7	8.0	-8.0	-7.0
C/C(=N\NC(=O)c1ccn(C)n1)c1ccc(NC(=O)C2CCCC2)cc1	0.99	1	135.3*	7.9	-7.9	-4.6
CCOc1cc(C(=O)NCCCn2ccnc2)cc(OCC)c1OCC	1.09	1	100.6	19.5	-19.5	-2.0
CN(C)c1ccnc(Nc2ccc(O)cc2)c1C#N	0.95	1.1	96.3	9.6	-9.6	-7.4
O=C(Nc1ccc(Cl)cc1)/C(=C/c1ccc([N+](=O)[O-])cc1)c1nc2ccccc2s1	.	1	114.1	-96.0	96.0*	-2.6
CC(C)C(=O)Nc1ccc2c(c1)nc1n2CCSC1	1.79	0.9	103.9	23.6	-23.6	10.7
C(=N\Nc1nc2ccccc2[nH]1)/c1ccccn1	0.9	0	13.5	71.5	-71.5	95.9*
Cc1nc2ccc(NC(=O)c3ccc4ccccc4n3)cc2s1	2.32	0.8	134.9*	75.7	-75.7	15.1
Brc1ccccc1-c1nnc(CSc2nnc3sc4ccccc4n23)o1	0.85	1	107.6	1.7	-1.7	-2.4
CCn1c(=O)c(C(=O)Nc2nc3ccccc3[nH]2)c(O)c2ccccc21	1.17	1	107.7	-12.4	12.4	-1.0
O=C(O)CCC(=O)N1CCN(c2ccc(C(=O)c3ccc(F)cc3)cc2)CC1	1.18	1.1	98.0	12.9	-12.9	-5.8
Cc1oc(-c2cccs2)nc1CN1CCN(C(C)C)C(CCO)C1 (configuration not stated)	1.17	1.1	102.5	6.8	-6.8	-5.0
CN(C)c1ccc(/C=N/n2ncc3ccccc32)cc1	3.06	0.4	150.2*	355.2*	-266.9	59.7*
CC(=O)Nc1ccc2oc(-c3ccccc3)nc2c1	7.64*	0.3	150.1*	125.8	-125.8	69.9*
CCc1nnc(NC(=O)CSc2ccc(-c3ccc(C)cc3)nn2)s1	1.32	0.4	96.1	37.5	-37.5	55.2*
c1csc(-c2nnc(-c3ccc(N4CCOCC4)cc3)o2)c1	3.38*	0.3	114.2	122.3	-122.3	70.6*
